Results taken from publication PMC11399684 (Saudi Pharmaceutical Journal : SPJ, 2024).

Tests used:
[1] = Plasma pharmacokinetic study; assay type: in vivo, male Wistar rats; conditions: drug delivered by MPG2 (MPG2ER), intraperitoneal
In short: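 Male Wistar rats (200 ± 50 g), fasted, got a single intraperitoneal dose of the dendrimer formulation at 10 mg/kg drug equivalent in 5 % v/v DMSO, with 4 rats per time point. Retro-orbital blood (0.5 ml) was drawn at 0.5–96 h and centrifuged for 10 min at 12000 rpm, 4 °C. Plasma underwent single-step protein precipitation and HPLC at 254 nm. Parameters came from non-compartmental analysis.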

[2] = Tissue distribution study; assay type: in vivo, male Wistar rats; conditions: for AUCtol / AUMC / Cl: after MPG2ER 10 mg/kg i.p.; for Cmax / MRT / Tmax / half-life: male, Wistar, rat, ip, 10 mg/kg
In short: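 Male Wistar rats (200 ± 50 g), fasted, were dosed intraperitoneally with the formulation at 10 mg/kg drug equivalent in 5 % v/v DMSO, with 4 rats per time point. At 0.5, 1, 2, 4, 6, 12, 24, 48, 72 and 96 h, rats were killed by cervical dislocation. Excised tissues were homogenised, protein-precipitated in a single step and assayed for drug by HPLC.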

## CC(C)c1nc(CN(C)C(=O)N[C@H](C(=O)N[C@@H](Cc2ccccc2)C[C@H](O)[C@H](Cc2ccccc2)NC(=O)OCc2cncs2)C(C)C)cs1 [RTV, ritonavir]
[1]
  Duration of sustained release in plasma: ≤ 72 h
[2]; Brain
  AUCtol: 9.25±2.074 (μg/mL)*hr
  AUMC: 97.42± 68.213 (μg/mL)*hr
  Cl: 0.270± 0.008 (μg/kg)/((μg/mL)/hr
[2]; Heart
  AUCtol: 18.34±1.190 (μg/mL)*hr
  AUMC: 285.923± 47.303 (μg/mL)*hr
  Cl: 0.136± 0.032 (μg/kg)/((μg/mL)/hr
[2]; Kidney
  AUCtol: 29.27±1.620 (μg/mL)*hr
  AUMC: 641.30± 73.625 (μg/mL)*hr
  Cl: 0.087± 0.036 (μg/kg)/((μg/mL)/hr
[2]; Liver
  AUCtol: 14.51±2.024 (μg/mL)*hr
  AUMC: 240.78± 26.201 (μg/mL)*hr
  Cl: 0.172± 0.012 (μg/kg)/((μg/mL)/hr
[2]; Lymph Node
  AUCtol: 25.07±1.305 (μg/mL)*hr
  AUMC: 421.67± 81.067 (μg/mL)*hr
  Cl: 0.085± 0.007 (μg/kg)/((μg/mL)/hr
[2]; Spleen
  AUCtol: 25.82±0.934 (μg/mL)*hr
  AUMC: 464.21± 27.094 (μg/mL)*hr
  Cl: 0.091± 0.043 (μg/kg)/((μg/mL)/hr
[2]; brain
  Cmax: 790 ± 32 ng/mL
  MRT: 10.5 ± 1 h
  Tmax: 4 h
  half-life: 6.67 ± 0.792 h
[2]; heart
  Cmax: 2400 ± 15 ng/mL
  MRT: 15.6 ± 1.93 h
  Tmax: 4 h
  half-life: 13.4 ± 0.45 h
[2]; kidney
  Cmax: 2490 ± 55 ng/mL
  MRT: 21.9 ± 0.761 h
  Tmax: 4 h
  half-life: 14.7 ± 0.652 h
[2]; liver
  Cmax: 2890 ± 21 ng/mL
  MRT: 16.6 ± 0.272 h
  Tmax: 4 h
  half-life: 10.9 ± 0.325 h
[2]; lymph node
  Cmax: 2030 ± 42 ng/mL
  MRT: 16.3 ± 0.937 h
  Tmax: 4 h
  half-life: 12.9 ± 1.09 h
[2]; spleen
  Cmax: 2130 ± 24 ng/mL
  MRT: 18 ± 1 h
  Tmax: 4 h
  half-life: 13 ± 1.02 h

## O=C1Nc2ccc(Cl)cc2[C@@](C#CC2CC2)(C(F)(F)F)O1 [EFV, efavirenz]
[1]
  Duration of sustained release in plasma: up to 96 hrs
[2]; Brain
  AUCtol: 124±1.660 (μg/mL)*hr
  AUMC: 3245±73.69 (μg/mL)*hr
  Cl: 0.08064±0.001 (μg/kg)/((μg/mL)/hr
[2]; Heart
  AUCtol: 132.1±1.150 (μg/mL)*hr
  AUMC: 4027 ±87.53 (μg/mL)*hr
  Cl: 0.07601±0.003 (μg/kg)/((μg/mL)/hr
[2]; Kidney
  AUCtol: 121.2±0.164 (μg/mL)*hr
  AUMC: 3190±6.976 (μg/mL)*hr
  Cl: 0.08248±0.001 (μg/kg)/((μg/mL)/hr
[2]; Liver
  AUCtol: 97.88±1.146 (μg/mL)*hr
  AUMC: 2959±32.860 (μg/mL)*hr
  Cl: 0.1075±0.008 (μg/kg)/((μg/mL)/hr
[2]; Lymph Node
  AUCtol: 96.33±0.190 (μg/mL)*hr
  AUMC: 3143±75.49 (μg/mL)*hr
  Cl: 0.1038±0.002 (μg/kg)/((μg/mL)/hr
[2]; Spleen
  AUCtol: 88±2.205 (μg/mL)*hr
  AUMC: 2799±81.109 (μg/mL)*hr
  Cl: 0.1156±0.002 (μg/kg)/((μg/mL)/hr
[2]; brain
  Cmax: 6653 ± 35 ng/mL
  MRT: 26.2 ± 0.284 h
  Tmax: 6 h
  half-life: 13.53 ± 0.088 h
[2]; heart
  Cmax: 4674 ± 25 ng/mL
  MRT: 30.3 ± 1.28 h
  Tmax: 6 h
  half-life: 19.3 ± 0.598 h
[2]; kidney
  Cmax: 5342 ± 20 ng/mL
  MRT: 27.3 ± 1.02 h
  Tmax: 6 h
  half-life: 17.52 ± 0.0127 h
[2]; liver
  Cmax: 5980 ± 83 ng/mL
  MRT: 30.7 ± 0.384 h
  Tmax: 6 h
  half-life: 16.9 ± 1.09 h
[2]; lymph node
  Cmax: 3440 ± 48 ng/mL
  MRT: 32.63 ± 0.113 h
  Tmax: 6 h
  half-life: 21 ± 0.054 h
[2]; spleen
  Cmax: 4580 ± 69 ng/mL
  MRT: 32.1 ± 1.65 h
  Tmax: 6 h
  half-life: 21.9 ± 0.25 h
